The text below walks through data of ChEMBL document CHEMBL4765303, “Synthesis and evaluation of butein derivatives for in vitro and in vivo inflammatory response suppression in lymphedema” (Eur J Med Chem, 2020).

Values after ≈ are worked out from the molar mass of the structure shown. Active and inactive are the calls of the source. No cut-off for these calls is given here.

Data set [1] in a line: Inhibition of LPS stimulated TNF alpha production in Balb/c mouse peritoneal macrophages at 20 uM measured by ELISA plate reader method. The format is functional. Conditions: Macrophage. Summed up: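 Thioglycollate-elicited peritoneal exudate cells from male Balb/c mice, adherent fraction after overnight plating at 37 °C. Cells stimulated with 100 ng/mL LPS for 24 h with compound at 20 µM. Supernatant TNF-α measured by ELISA. Mean ± SD, n = 3.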

A short description of data set [2]: Inhibition of LPS stimulated TNF alpha production in Balb/c mouse peritoneal macrophages measured by ELISA plate reader method. Conditions: Macrophage. Type of data set: functional.
Data set [3] in a line: Metabolic stability in mouse liver microsomes assessed as percentage of compound remaining after 30 mins. Conditions: read-out: Stabilty. Type of data set: ADME, Microsome. Summed up:
(§1)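 Phase I stability in liver microsomes from mouse, rat and human. Percent of compound remaining measured 30 min after reaction. Buspirone included as a control metabolized in Phase I.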

Data set [4] in a line: Metabolic stability in rat liver microsomes assessed as percentage of compound remaining after 30 mins. Type of data set: ADME, Microsome. Conditions: read-out: Stabilty. Summed up:
as §1
On the technique in general: Liver microsomes are a subcellular fraction often used to study metabolism.

The nature of data set [5]: Metabolic stability in human liver microsomes assessed as percentage of compound remaining after 30 mins. Type of data set: ADME, Microsome. The following applies: read-out: Stabilty. Summed up: as §1
Data set [6] in a line: Dissociation constant, pKa of compound. The format is physicochemical.
Data set [7] is described as follows: Kinetic solubility of compound in water. Type of data set: physicochemical. Conditions: read-out: Kinetic_solubility.
Data set [8] is described as follows: Tmax in CD-1 mouse at 1 mg/kg, iv measured upto 1440 mins by LC/MS/MS analysis. The format is ADME, organism-based. The following applies: in vivo. Summed up:
(§2)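 Male CD-1 mice, 5 weeks old, dosed once, either by tail vein at 1 mg/kg or orally at 20 mg/kg or 100 mg/kg. Plasma levels give Cmax, Tmax and AUC. Values are mean ± SD from three mice. A prodrug is quantified through its main metabolite, the parent compound (LOQ <1 ng/mL).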

Data set [9] in a line: Tmax in CD-1 mouse at 20 mg/kg, po measured upto 1440 mins by LC/MS/MS analysis. Type of data set: ADME, organism-based. The following applies: in vivo. Summed up: as §2
Data set [10] in a line: Tmax in CD-1 mouse at 100 mg/kg, po measured upto 1440 mins by LC/MS/MS analysis. Type of data set: ADME, organism-based. Conditions: in vivo. The gist of the method:
as §2

Data set [11] in a line: Cmax in CD-1 mouse at 1 mg/kg, iv measured upto 1440 mins by LC/MS/MS analysis. Conditions: in vivo. Type of data set: ADME, organism-based. Details: route intravenous, dose 1 mg/kg, time <=1440. The gist of the method: as §2
Data set [12] can be described thus: Cmax in CD-1 mouse at 20 mg/kg, po measured upto 1440 mins by LC/MS/MS analysis. The format is ADME, organism-based. Details: route oral, dose 20 mg/kg, time <=1440. The following applies: in vivo. Summed up: as §2
A short description of data set [13]: Cmax in CD-1 mouse at 100 mg/kg, po measured upto 1440 mins by LC/MS/MS analysis. Type of data set: ADME, organism-based. Details: route oral, dose 100 mg/kg, time <=1440. The following applies: in vivo. Summed up:
as §2

Data set [14] in a line: AUC (0 to infinity) in CD-1 mouse at 1 mg/kg, iv measured upto 1440 mins by LC/MS/MS analysis. The format is ADME, organism-based. Details: route intravenous, dose 1 mg/kg, time <=1440. The following applies: in vivo, 24 h. Summed up:
as §2

A short description of data set [15]: AUC (0 to infinity) in CD-1 mouse at 20 mg/kg, po measured upto 1440 mins by LC/MS/MS analysis. The following applies: in vivo, 24 h. Further details: route oral, dose 20 mg/kg, time <=1440. Type of data set: ADME, organism-based. The gist of the method: as §2
Data set [16] in a line: AUC (0 to infinity) in CD-1 mouse at 100 mg/kg, po measured upto 1440 mins by LC/MS/MS analysis. The format is ADME, organism-based. Further details: route oral, dose 100 mg/kg, time <=1440. The following applies: in vivo. The gist of the method:
as §2

Data set [17] has as its system Mus musculus. Description: Antiinflammatory activity in orally dosed surgical-induced lymphedema ICR mouse model assessed as reduction in lymphedema volume administered for 7 days before surgery and measured 7 days after surgery relative to control. Type of data set: functional. Conditions: time 14 day. Summed up:
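Lymphedema induced in the right lower limb of anesthetized male ICR mice by removing the superficial inguinal, popliteal and deep inguinal lymph nodes and a femoral lymphatic vessel, with limited cautery. Oral dosing at 100 mg/kg/day started 7 days before surgery and continued every 2 days afterwards. Limb volume measured by caliper on day 7 by blinded observers and compared with vehicle.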

Data set [18] concerns Mus musculus. Description: Antiinflammatory activity in orally dosed surgical-induced lymphedema ICR mouse model assessed as reduction in neutrophil infiltration administered for 7 days before surgery and measured 7 days after surgery. The format is functional, organism-based. Conditions: time 14.0 day. Summed up: (§3)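 Surgical lymphedema model in male ICR mice with oral pretreatment starting 7 days before surgery. Right hind-limb tissue taken 15–25 mm distal on day 7 post-surgery and H&E-stained to assess dermal tissue and neutrophils. Groups: normal, vehicle, treated.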

Data set [19] deals with Mus musculus. Description: Antiinflammatory activity in orally dosed surgical-induced lymphedema ICR mouse model assessed as reduction in dermal layer lymphedema tissue administered for 7 days before surgery and measured 7 days after surgery. Type of data set: functional, organism-based. Conditions: time 14.0 day. Summed up: as §3
In data set [20] the test system is Mus musculus. As to the kind of experiment: Antiinflammatory activity in orally dosed surgical-induced lymphedema ICR mouse model assessed as reduction in TNF-alpha mRNA expression administered 7 days before surgery and measured 7 days after surgery by RT-PCR analysis. The format is functional, organism-based. Conditions: time 14.0 day.
Data set [21] concerns Mus musculus. Description: Antiinflammatory activity in orally dosed surgical-induced lymphedema ICR mouse model assessed as reduction in PPARgamma expression administered 7 days before surgery and measured 7 days after surgery by Western blot analysis. Type of data set: functional, organism-based. The following applies: time 14.0 day. For orientation: In western blotting, separated proteins are transferred to a membrane and probed.

In data set [22] the test system is Mus musculus. As to the kind of experiment: Antiinflammatory activity in orally dosed surgical-induced lymphedema ICR mouse model assessed as reduction in PPARgamma expression administered 7 days before surgery and measured 7 days after surgery by immunofluorescence analysis. Type of data set: functional, organism-based. The following applies: time 14.0 day. Summed up:
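Surgical lymphedema in male ICR mice with oral pretreatment. Limb tissue harvested on day 7 post-surgery. Sections immunostained with anti-mouse PPARγ, Alexa Fluor 488 secondary and DAPI, then examined by fluorescence microscopy.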

In data set [23] the test system is Mus musculus. As to the kind of experiment: Antiinflammatory activity in orally dosed surgical-induced lymphedema ICR mouse model assessed as reduction in Fabp4 administered 7 days before surgery and measured 7 days after surgery by Western blot analysis. The format is functional, organism-based. The following applies: time 14.0 day.
Data set [24] can be described thus: Oral bioavailability in CD-1 mouse at 20 mg/kg measured upto 1440 mins by LC/MS/MS analysis. The format is ADME, organism-based. The following applies: in vivo, 24 h. Summed up: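 Male CD-1 mice (5 weeks) dosed orally at 20 mg/kg, with a 1 mg/kg tail-vein reference group. Bioavailability calculated as (AUCpo/AUCiv) × 100. Mean ± SD, three mice.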
For data set [25], the system named is Mus musculus. Description: Antiinflammatory activity in orally dosed surgical-induced lymphedema ICR mouse model assessed as reduction in PPARgamma mRNA expression administered 7 days before surgery and measured 7 days after surgery by RT-PCR analysis. Conditions: time 14.0 day. Type of data set: functional, organism-based.
Data set [26] has as its system Mus musculus. As to the kind of experiment: Antiinflammatory activity in orally dosed surgical-induced lymphedema ICR mouse model assessed as reduction in Fabp4 mRNA expression administered 7 days before surgery and measured 7 days after surgery by RT-PCR analysis. Conditions: time 14.0 day. Type of data set: functional, organism-based.
In data set [27] the test system is Mus musculus. Description: Antiinflammatory activity in orally dosed surgical-induced lymphedema ICR mouse model assessed as reduction in TNF-alpha expression administered 7 days before surgery and measured 7 days after surgery. Conditions: time 14.0 day.

As usually defined, the inhibition is the percentage by which the read-out fell short of the control. Broadly, the IC50 is the concentration that gives 50% inhibition. Regarding `Cc1ccc(C(=O)/C=C/c2ccc(O)c(O)c2)cc1`, the inhibition at 20 µM in [1] is 61%. Further, half-maximal inhibition in data set [2] (IC50) required 18.6 µM.
In the same order, the values of `CC(=O)Oc1ccc(C(=O)/C=C/c2ccc(OC(C)=O)c(OC(C)=O)c2)c(OC(C)=O)c1` are 73% and 12.8 µM.
As for `O=C1CC2(CCCC2)CC(=O)N1CCCCN1CCN(c2ncccn2)CC1` [BUSPIRONE], the remaining at 0.5 h in data set [3] is 0.0183%; in data set [4], 0.0928%; in [5], 4.7%.
Regarding `O=C(/C=C/c1ccc(F)c(O)c1)c1ccc(O)cc1O`, testing at 20 µM in [1] gave an inhibition of 22%.
Broadly, the pKa is the pH at which an ionisable group is half protonated. Higher therefore signals a weaker acid or stronger base. For orientation: Tmax means the time at which the peak concentration occurs. As usually defined, the Cmax is the maximum level reached in the sampled fluid or tissue. The term AUC denotes the area under the concentration-time curve, a measure of exposure. In the case of `O=C(Oc1cc(O)ccc1C(=O)/C=C/c1ccc(O)c(O)c1)c1ccccc1`, the inhibition at 20 µM in data set [1] is 51%. In data set [2], this molecule displayed an IC50 of 14.6 µM. Moreover, the remaining at 0.5 h in data set [3] came out at 4%; in [4], 7%; in [5], 2%. The molecule also had a pKa in data set [6] of 3.38. For the same molecule, the solubility kinetic in data set [7] was determined as 136 µg/mL (≈ 361 µM). The Tmax is 12 min in data set [8], 24 min in data set [9] and 24 min in data set [10]. Moreover, the values for the Cmax in data set [11], in [12] and in [13] were 110 ng/mL, 83 ng/mL and 1600 ng/mL, respectively. In addition, the AUC was found to be 163 ng·h/mL in data set [14]; 141 ng·h/mL in data set [15]; 1224 ng·h/mL in data set [16] (mouse, 24 h). Also, the “inhibition (INH)” value in [17] worked out at 70%. In addition, the inhibition entry in data set [18], in [19], in data set [20], in data set [21], in [22] and in [23] was “Active” throughout. In addition, the inhibition entry in data set [25], in data set [26] and in data set [27] was “Active” in each case. This molecule also returned a F in data set [24] of 4%.
`Cc1cc(O)ccc1C(=O)/C=C/c1ccc(O)c(O)c1` showed an inhibition at 20 µM in [1] of 41%. For the same molecule, the 50% inhibitory concentration (IC50) in data set [2] is 48.4 µM.
As for `O=C(Oc1cc(O)ccc1C(=O)/C=C/c1ccc(O)c(O)c1)c1ccc(Cl)cc1`, the IC50 in [2] came out at 17.9 µM. That is a double-digit micromolar value.
In data set [2], `Cc1ccc(C(=O)Oc2cc(O)ccc2C(=O)/C=C/c2ccc(O)c(O)c2)cc1` displayed an IC50 of 18.9 µM.
With `CC(C)Oc1cc(O)ccc1C(=O)/C=C/c1ccc(O)c(O)c1`, in data set [1], the inhibition at 20 µM was 64%.
Turning to `O=C(/C=C/c1ccc(O)c(O)c1)c1ccc(O)cc1F`, testing at 20 µM in [1] gave an inhibition of 32%.
One may read the AUC(0-inf) as total exposure, with the tail of the curve extrapolated. Molecule `O=C(/C=C/c1ccc(O)c(O)c1)c1ccc(O)cc1O` [BUTEIN] registered an inhibition at 20 µM in [1] of 20%. The IC50 in data set [2] was 43.3 µM. For the same molecule, the remaining at 0.5 h in data set [3] turned out to be 9.93%; in [4] it was 18.1%; in data set [5], 61.6%. Further, the pKa in data set [6] stood at 7.96. Further, the solubility kinetic in data set [7] came to 21 µg/mL (≈ 77.1 µM). The figures for the Tmax in [8], in data set [9] and in [10] were 6 min, 18 min and 18 min, respectively. Also, the results for the highest concentration (Cmax) in data set [11], in data set [12] and in [13] were 41 ng/mL, 43 ng/mL and 601 ng/mL, respectively. Further, the figures for the AUC in data set [14] and in data set [15] were 6.7 ng·h/mL and 21 ng·h/mL, respectively. Besides, the AUC(0-inf) in [16] (CD-1, mouse) stood at 251 ng·h/mL. For the same molecule, the “inhibition (INH)” value in data set [17] is 52%. Moreover, the inhibition entry in [18], in [19], in data set [20], in [21], in data set [22] and in data set [23] was “Active” throughout. Further, the inhibition entry in data set [25], in data set [26] and in data set [27] was “Active” in each case.
In the case of `COc1ccc(C(=O)Oc2cc(O)ccc2C(=O)/C=C/c2ccc(O)c(O)c2)cc1`, it took 20.8 µM to reach half-maximal inhibition in data set [2] (IC50).
For `O=C(/C=C/c1ccc(O)c(O)c1)c1ccc(Cl)cc1`, in data set [1], the inhibition at 20 µM amounted to 62%. In data set [2], this molecule had a 50% inhibitory concentration (IC50) of 17.3 µM. Also, the remaining at 0.5 h in data set [3] came out at 7.26%; in [4], 21.1%; in data set [5], 38%. The pKa in data set [6] came to 9.23. In data set [7], the solubility kinetic stood at 28 µg/mL (≈ 102 µM). Further, the “inhibition (INH)” value in data set [17] was 53%.
